Only some compounds are listed: those with a hit (about 3.8% of all), similar ones and a draw of the others.
KCNQ1 pot: human KCNQ1 channel potentiation or activation. CHO-K1 KCNQ1, thallium flux FluxOR fluorescence; active compounds read high. P51787. actives 0.35% (n = 310,000). B-score at 10 µM;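 active = fluorescence ratio B-score, a plate-corrected score, at least three library SD, with initial intensity B-score within 5 SD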
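assay system = CHO-K1 cells stably expressing KCNQ1 | medium = assay buffer, equal DMSO in all wells | timing = 37 °C overnight plating, 90-min dark dye load, 20-min compound pretreatment | measured by = kinetic FluxOR thallium fluorescence, 10-s 1-Hz baseline, 110-s post-stimulus read | measure = fluorescence change relative to baseline, converted to B score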
KCNK3 block: human KCNK3 channel inhibition, primary screen; actives 0.84% (n = 340,000); CHO-KCNK3 thallium flux, FluxOR fluorescence; active compounds read low; O14649; B-score at 10 µM; AID 602410;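 active = B-score under library mean minus 4 SD, starting fluorescence ratio at most library mean plus 5 SD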;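 also: more negative B-score means stronger inhibition of thallium flux through KCNK3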
Kir21 inh: blocks the mouse Kir2.1 inward-rectifier potassium channel | P35561 | AID 1672 | B-score at 10 µM | actives 0.85% (n = 310,000) | HEK293-Kir2.1, FluxOR thallium flux fluorescence; active compounds read low;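 active = fluorescence ratio B-score at or below minus 3 SD of library scores, with starting-brightness B-score within 2 SD, cut at about -4.2 in these data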;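 also: channel flux triggered by added potassium and thallium sulfate stimulus; B-score of peak minus minimum fluorescence over baseline after thallium stimulus; more negative B-score means stronger Kir2.1 block with less thallium influx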
hERG rescue: hERG (human) protection from proarrhythmic block | actives 0.51% (n = 310,000) | activation (rescue from dofetilide block), less the hit threshold, % at 10 µM | AID 1511 | CHO-hERG, FluxOR thallium flux, dofetilide IC70 present;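 active = activation above the mean of controls blocked by dofetilide plus 5 SD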;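 also: thallium influx through hERG after potassium depolarization seen as dye fluorescence rise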
Target sequence (Q12809 whole entry, looked up): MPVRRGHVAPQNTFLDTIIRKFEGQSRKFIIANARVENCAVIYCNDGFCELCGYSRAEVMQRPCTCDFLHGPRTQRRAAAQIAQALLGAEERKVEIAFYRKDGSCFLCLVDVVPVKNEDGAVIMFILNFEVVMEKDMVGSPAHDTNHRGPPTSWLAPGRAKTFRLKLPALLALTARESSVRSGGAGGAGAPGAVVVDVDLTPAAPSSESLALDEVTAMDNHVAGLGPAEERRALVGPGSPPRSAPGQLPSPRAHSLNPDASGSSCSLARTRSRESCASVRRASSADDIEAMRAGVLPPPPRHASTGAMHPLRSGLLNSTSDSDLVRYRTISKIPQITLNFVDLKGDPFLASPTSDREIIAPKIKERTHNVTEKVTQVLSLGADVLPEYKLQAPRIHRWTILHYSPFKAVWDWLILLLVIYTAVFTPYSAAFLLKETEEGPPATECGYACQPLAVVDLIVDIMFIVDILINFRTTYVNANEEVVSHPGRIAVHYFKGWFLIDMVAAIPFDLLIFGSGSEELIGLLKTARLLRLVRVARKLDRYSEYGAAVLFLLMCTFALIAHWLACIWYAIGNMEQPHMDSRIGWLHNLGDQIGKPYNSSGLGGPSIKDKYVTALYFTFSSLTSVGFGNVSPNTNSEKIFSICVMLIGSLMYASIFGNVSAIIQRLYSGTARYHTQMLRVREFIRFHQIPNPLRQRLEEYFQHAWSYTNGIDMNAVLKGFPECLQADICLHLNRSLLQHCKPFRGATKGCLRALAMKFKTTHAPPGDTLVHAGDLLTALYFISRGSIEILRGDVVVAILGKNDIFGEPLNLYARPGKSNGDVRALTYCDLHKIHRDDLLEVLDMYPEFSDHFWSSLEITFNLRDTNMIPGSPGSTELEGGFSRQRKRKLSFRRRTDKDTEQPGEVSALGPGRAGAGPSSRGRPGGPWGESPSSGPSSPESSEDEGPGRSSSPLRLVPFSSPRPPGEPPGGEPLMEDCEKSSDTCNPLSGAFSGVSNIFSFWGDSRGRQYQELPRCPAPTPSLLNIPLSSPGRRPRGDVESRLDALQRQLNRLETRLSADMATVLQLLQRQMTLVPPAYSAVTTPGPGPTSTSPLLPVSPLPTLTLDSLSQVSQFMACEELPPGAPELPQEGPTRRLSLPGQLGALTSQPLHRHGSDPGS
KCNQ1 inh: human KCNQ1 channel inhibition | P51787 | CHO-K1 KCNQ1, FluxOR thallium flux fluorescence; active compounds read high | B-score at 10 µM | actives 1.3% (n = 310,000);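 active = compounds whose thallium flux B-score, printed positive for inhibition, exceeds three library SD while starting fluorescence stays within three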;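 also: channel opened by potassium depolarization with thallium stimulus after 20 min compound exposure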
KCNK9 inh-1: blocks the human KCNK9 two-pore domain potassium channel. HEK293 KCNK9, FluxOR thallium flux fluorescence; active compounds read low. B-score at 10 µM. actives 1.2% (n = 310,000);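 active = ratio B-score over 3 SD below the library mean, with starting fluorescence within 5 SD of its mean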;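 also: negative B-score means less thallium flux so channel inhibition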
hERG inh: hERG (human) inhibition as Kir2.1 counter-screen; shares compounds with Kir21 inh; hERG-expressing cells, thallium flux; inhibition, % at 10 µM; actives 20% (n = 320);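 also: host cells are CHO cells stably expressing hERG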
KCNK9 inh-2: selectivity of Kir2.1 inhibitors: effect on human KCNK9; inhibition, % at 10 µM; actives 5% (n = 320); KCNK9-expressing cells, ion flux inhibition; shares compounds with Kir21 inh
Kir21 ephys inh: mouse Kir2.1 inward rectifier channel inhibition; actives 71% (n = 320); shares compounds with Kir21 inh; inhibition, % at 25 µM; Kir2.1 cells, automated patch-clamp current inhibition
Active calls of the source: *; i = inactive; x = no result given. Unless noted, no rule for the calls is given here.

SMILES | KCNQ1 pot | KCNK3 block | Kir21 inh | hERG rescue | KCNQ1 inh | KCNK9 inh-1 | hERG inh | KCNK9 inh-2 | Kir21 ephys inh
COC(=O)C(CC(=O)c1ccccc1)CC(=O)c1ccccc1 | i | i | -0.12 | -3.7 | i | i | x | x | x
COc1cc(OC)c(OC)cc1CCC(C)NCCC(c1ccccc1)c1ccccc1 (stereo not given) | i | i | -11.2* | -21.4 | i | i | 68.0%* | i | 5.1%*
O=S(=O)(c1ccc(Cl)cc1)N1CCSC1c1ccco1 (stereo not given) | i | i | -6.54* | -8.7 | i | i | i | i | 21.1%*
Cc1ccc(S(=O)(=O)CCCS(=O)(=O)c2ccc(C)cc2)cc1 | i | i | -5.72* | -10.2 | i | i | i | i | 17.3%*
COc1ccc(Br)cc1S(=O)(=O)N1CC(C)OC(C)C1 (stereo not given) | i | i | -6.23* | -9.9 | i | i | i | i | 26.5%*
Oc1ccccc1-c1cc(C(F)(F)C(F)F)nc(-c2ccccc2)n1 | i | i | 0.05 | -5.8 | i | i | x | x | x
Cc1ccc(OCCCNC2CCCC2)cc1 | i | i | 2.35 | -8.9 | i | i | x | x | x
CC(C)(Oc1ccc(Cl)cc1)C(=O)OCC(=O)NCCc1ccccc1 | i | i | -6.36* | -14.0 | i | i | i | i | 39.3%*
Cc1ccc2nc(Cl)c(CNCc3ccccc3)cc2c1 | i | i | -11.7* | -9.2 | i | i | i | i | i
O=S(=O)(c1ccccc1)N1CCCc2ccccc21 | i | x | -6.45* | -0.7 | i | i | i | i | 22.1%*
COc1ccc(NC2CCCCC2NS(=O)(=O)c2ccc(C)cc2)cc1 (stereo not given) | i | i | 0.27 | -7.2 | i | i | x | x | x
Cc1ccc(-c2csc(NC(=O)c3ccc(F)cc3)c2C(=O)O)cc1 | i | i | -0.09 | -0.9 | i | i | x | x | x
Cc1ccc(NC(=O)COc2ccccc2CNC(C)(C)CC(C)(C)C)cc1 | i | i | -6.32* | -19.2 | 8* | i | 50.0%* | 37.0%* | i
CCN(CCNCC(O)COc1ccccc1C(C)C)c1cccc(C)c1 (stereo not given) | i | i | -6.37* | -21.4 | i | i | 61.0%* | i | i
NC(=O)CSc1nnc2ccc(-c3ccc(F)cc3)nn12 | i | i | 0.96 | -14.0 | i | i | x | x | x
CN1/C(=C/c2cccc[n+]2CCO)Sc2ccccc21 | i | i | 0.44 | -4.1 | i | i | x | x | x
CC1=C(C(=O)OCc2ccccc2)C(c2cccs2)N2C(=O)CCSC2=N1 (stereo not given) | i | i | -0.65 | -20.3 | i | i | x | x | x
Fc1ccc(N2CCN(Cc3c[nH]c4ccccc34)CC2)cc1 | i | x | -7.87* | -10.7 | i | i | 56.0%* | i | 39.8%*
Cc1ccc2[nH]c(O)c(N=NC(N)=S)c2c1 | i | i | -0.08 | -8.4 | i | i | x | x | x
CC(C)O/C(=N\S(=O)(=O)c1ccc(Cl)cc1)c1ccccc1 | i | i | -8.32* | -14.8 | i | i | i | i | 17.2%*
NC(=O)C1CCN(C(=O)COCc2cc(-c3ccc4c(c3)OCO4)on2)CC1 | i | i | 0.29 | -12.0 | i | i | x | x | x
CC(=O)c1ccc(NC(=O)/C(=C\c2ccc(F)cc2)NC(=O)c2ccco2)cc1 | i | i | 0.25 | -6.1 | i | i | x | x | x
COc1cc(CN(CCN(C)C)Cc2ccccc2)ccc1OCc1ccccc1 | i | i | -2.89 | -8.6 | i | i | x | x | x
C#CC(CO)N(CCN(Cc1ccccc1)C(C#C)CO)Cc1ccccc1 (stereo not given) | i | i | -11.2* | -4.5 | i | i | i | i | 3.9%*
O=S(=O)(c1ccc(F)cc1)N1CCCc2ccccc21 | i | x | -5.99* | -6.2 | i | i | i | i | 19.2%*
SMILES | KCNQ1 pot | KCNK3 block | Kir21 inh | hERG rescue | KCNQ1 inh | KCNK9 inh-1 | hERG inh | KCNK9 inh-2 | Kir21 ephys inh
CCC(C)NC(=O)CCc1c(C)nc2c(c(C)nn2-c2ccccc2)c1C (stereo not given) | i | i | 0.61 | -10.6 | i | i | x | x | x
O=C(NCCC1CCCCN1S(=O)(=O)c1cccs1)C(=O)NCc1ccccc1 (stereo not given) | i | i | -0.75 | -1.8 | i | i | x | x | x
COC(=O)c1sccc1NC(=S)N1C(C)CCCC1C (stereo not given) | i | i | 0.01 | -12.9 | i | i | x | x | x
CCN(CC)S(=O)(=O)c1ccc(N2CCOCC2)c(NC(=O)c2ccccc2)c1 | i | i | 0.42 | -15.2 | i | i | x | x | x
CC(NS(=O)(=O)c1ccc(Br)cc1)c1ccccc1 (stereo not given) | i | i | -6* | -8.2 | i | i | i | i | 54.5%*
Cc1ccc(CN2CCC(c3cc(-c4cccs4)n[nH]3)CC2)cc1 | i | i | -13.3* | -14.1 | i | i | 72.0%* | i | 37.4%*
COC(=O)C1=C(C)N(Cc2ccccc2)C(=NCCc2ccccn2)N[C@H]1c1cccc(F)c1 | i | i | -6.72* | -8.5 | i | i | i | i | 3.0%*
O=S(=O)(c1ccccc1F)N1CCCc2ccccc21 | i | i | -6.13* | -9.2 | i | i | i | i | 32.5%*
COc1ccccc1N1CCN(C(=O)CSc2nc3ccccc3[nH]2)CC1 | i | i | 0.96 | -11.1 | i | i | x | x | x
CCOc1nc(C)cc(C)c1S(=O)(=O)c1cccc(Cl)c1 | i | i | -8.22* | -3.3 | i | i | i | i | 35.8%*
COc1cccc(C(C)NC(=S)NCc2ccc(F)cc2)c1 (stereo not given) | i | i | -6.82* | -15.1 | i | i | i | 31.0%* | 43.3%*
COc1cc(/C=C/C(=O)N(C)CC(=O)Nc2ccccc2SC)cc(OC)c1OC | x | i | x | x | x | x | x | x | x
CC(OC(=O)c1cccc(-n2cnnn2)c1)C(=O)Nc1cccc(Cl)c1 (stereo not given) | i | i | 4.44 | -12.3 | i | i | i | i | i
Cc1ccc(NC(=O)C(C)S)cc1 (stereo not given) | i | i | -1.34 | -7.2 | i | i | x | x | x
COc1ccccc1[C@]1(C)ON(c2ccccc2C(F)(F)F)C1=O | x | i | x | x | x | x | x | x | x
